# Compound activity deposited in PubChem BioAssay by several laboratories.
# A selection: hits, their analogues and other compounds. The true share with any hit is near 1.9%.
# NOD2-RIPK2 inh – blocks binding of human NOD2 to RIPK2. O43353. CHO BLA complementation NOD2-RIPK2, CCF4 ratio. inhibition, % at 4.98 µM. 0.38% of 360,000 active. AID 624267; in the data active means inhibition above about 21%;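 further: 0% = vehicle only and 100% = reference blocker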
# NTR1 ag – agonists of human neurotensin receptor NTR1. P30989. NTR1-U2OS beta-arrestin-GFP spot imaging, agonist mode. activation, % at 20 µM. 0.17% of 330,000 active;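 active means activation at or above 40% of the spot to cytoplasm intensity ratio, with at least 20 cells analyzed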;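 further: 0% = DMSO without peptide and 100% = 100 nM NTR1 peptide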
# Target sequence (P30989 whole entry, looked up): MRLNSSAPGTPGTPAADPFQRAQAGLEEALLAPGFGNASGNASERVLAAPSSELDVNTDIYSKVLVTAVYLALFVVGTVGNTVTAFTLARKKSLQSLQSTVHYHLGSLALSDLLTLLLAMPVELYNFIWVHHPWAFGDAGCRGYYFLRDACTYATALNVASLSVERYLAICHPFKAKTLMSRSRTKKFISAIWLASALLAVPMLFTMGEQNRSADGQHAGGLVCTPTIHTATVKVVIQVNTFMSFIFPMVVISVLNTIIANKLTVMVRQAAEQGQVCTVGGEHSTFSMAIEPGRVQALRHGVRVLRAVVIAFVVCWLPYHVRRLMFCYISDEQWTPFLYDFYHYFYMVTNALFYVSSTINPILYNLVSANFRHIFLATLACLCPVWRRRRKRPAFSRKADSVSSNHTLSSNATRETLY
# TLR4-MyD88 BLA – TLR4-MyD88 interaction inhibition in cells; 0.18% of 200,000 active; HeLa CL3-4 TLR4/MyD88 BLA complementation, FRET ratio; AID 861; O00206+Q99836; inhibition, % at 8.4 µM; in the data active means inhibition above about 25%;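 further: 0% = vehicle and 100% = reference inhibitor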
# MC4R barr agon – human MC4R agonism via beta-arrestin; P32245; U2OS MC4R beta-arrestin complementation, luminescence; percent of melanotan II response, DMSO zero; activation, % at 8.9 µM; 0.98% of 360,000 active; AID 540308;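 active means activation above a per-plate cutoff, the mean activation of sample wells on that plate plus 3 SD, cut at about 8% in these data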
# MC4R antag cAMP – antagonists of human melanocortin 4 receptor (MC4R); MC4R-expressing cells, MTII-stimulated cAMP, LANCE TR-FRET; inhibition, % at 6.5 µM; 0.48% of 360,000 active; AID 540295;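 active means inhibition above its plate's cutoff, the mean of tested wells on that plate plus 3 SD, cut at about 29% in these data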;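 further: 0% = Melanotan II alone and 100% = Melanotan II plus saturating MCL0020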
#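 Assay system: U2OS-MC4R stable cell line; Also added: Melanotan II; Technique: Eu-cAMP/anti-cAMP TR-FRET, emission 671 nm; Times: 30-min compound, 1-h challenge, 1-h detection, room temperature.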
# TLR9-MyD88 block – TLR9-MyD88 interaction inhibition. CHO BLA complementation TLR9-MyD88, CCF4 FRET ratio. inhibition, % at 4.98 µM. 0.21% of 340,000 active. AID 504734;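 active means inhibition above the mean over all tested compounds plus 3 SD, cut at about 21% in these data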;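 further: 0% = DMSO only wells and 100% = clavulanate BLA inhibitor control wells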
# U2OS cAMP counter – U2OS forskolin cAMP inhibition counter-screen. shares compounds with MC4R antag cAMP. parental U2OS, LANCE TR-FRET. inhibition, % at 6.5 µM. 26% of 1,600 active;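 active means mean inhibition over triplicates above the low-control well mean plus 3 SD, set per campaign, cut at about 13% in these data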;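 further: signal is single emission at 671 nm which falls as cellular cAMP rises; 0% = forskolin-stimulated wells and 100% = buffer without forskolin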
# MC4R cAMP antag – human MC4R cAMP antagonism confirmation | shares compounds with MC4R antag cAMP | MC4R-expressing cells, MTII-stimulated cAMP, TR-FRET | inhibition, % at 6.5 µM | 27% of 1,600 active | AID 602195; in the data active means inhibition above about 29%;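 further: 0% = agonist stimulated wells alone and 100% = agonist stimulated wells plus saturating reference antagonist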
# The depositor's hits bear a star; · = not tested or not shown.
SMILES,NOD2-RIPK2 inh,NTR1 ag,TLR4-MyD88 BLA,MC4R barr agon,MC4R antag cAMP,TLR9-MyD88 block,U2OS cAMP counter,MC4R cAMP antag
COc1ccc(CN2CCC[C@]3(N[C@H](c4ccccc4)[C@@H]4C(=O)N(Cc5ccccc5)C(=O)[C@@H]43)C2=O)cc1,11,·,·,1,29*,4,-3,-3
COc1ccc2nc(NC(C)=O)sc2c1,1,-3,18,0,-4,2,·,·
O=C(NCC(=O)N1CCN(S(=O)(=O)/C=C/c2ccccc2)CC1)c1ccc(Cl)cc1,-14,2,·,4,31*,-15,1,-7
COc1ccc(Br)cc1C(=O)NC(=S)Nc1ccc(Cl)c(C(=O)O)c1,-11,2,-10,0,7,-6,·,·
Cc1ccc(S(=O)(=O)N2CCC(C(=O)OC3CCOC3=O)CC2)cc1C (stereo not drawn),0,8,·,-4,40*,-3,19*,41*
NS(=O)(=O)c1ccc(NS(=O)(=O)c2ccc3c(c2)OCCO3)cc1,-5,-1,·,-1,30*,-9,-5,-10
COCCn1c(=O)[nH]c2cc(C(=O)Nc3cc(OC)c(OC)c(OC)c3)ccc2c1=O,-5,-1,·,-2,-1,0,·,·
O=C(COn1nnc2ccc(Cl)cc21)Nc1ccc(F)cc1,-6,-1,8,4,9,-9,·,·
O=C(c1ccccc1)c1ccc2c(c1)OCCOCCOCCOCCO2,-3,4,·,1,18,-9,·,·
COc1cc(/C=C(\C#N)c2nc3ccccc3[nH]2)cc(OC)c1O,-3,·,12,1,-1,-9,·,·
COc1ccc(Cl)cc1-c1n[nH]c(=S)o1,-6,-3,-1,-1,72*,-1,45*,78*
CS(=O)(=O)NCCNC(=O)c1cc(OCC(F)(F)F)ccc1OCC(F)(F)F,-11,-2,0,0,4,-7,·,·
COc1ccccc1NS(=O)(=O)c1ccc2oc(SC3CCOC3=O)nc2c1 (stereo not drawn),0,18,3,-2,44*,-9,36*,67*
CCOC(=O)N1CCC(n2c(SCC(=O)NCCc3ccc(S(N)(=O)=O)cc3)nc3ccccc3c2=O)CC1,6,-1,2,-3,19,1,·,·
CC(=O)c1cccc(CN2CCN(C3CCCC3)C(CCO)C2)c1 (stereo not drawn),-1,0,5,0,29*,5,0,4
CN1CCN(c2ccc(NC(=O)c3ccc(-c4cccc([N+](=O)[O-])c4)o3)cc2)CC1,-2,0,-5,-2,-6,1,·,·
COc1cc(-c2cc(NC=O)c3ncc(-c4ccc(F)cc4)n3c2)cc(OC)c1OC,10,·,·,6,-21,·,·,·
Cc1cc(O)c(-c2cc(C(=O)Nc3ccc(S(=O)(=O)N4CCOCC4)cc3)[nH]n2)cc1C,1,14,5,-2,17,12,·,·
Cc1cccc2c1cnn2C(=O)CCC(=O)N1CCC(C)CC1,-2,5,·,-1,-3,3,·,·
O=C(COC(=O)[C@H](Cc1ccccc1)NC(=O)c1cccs1)NC1CC1,-23,1,7,-1,21,-11,·,·
Cc1ccccc1CNC(=O)CN1C(=O)c2ccccc2S1(=O)=O,3,-1,·,1,29*,1,2,1
CC(C)(CNC(=O)c1ccc([N+](=O)[O-])c(Cl)c1)CNC(=O)c1ccc([N+](=O)[O-])c(Cl)c1,-8,24,11,-2,31*,2,9,44*
COc1ccc(NC(=O)Nc2cccc3c2O[C@H](CN(C)C(=O)Nc2ccc(C(F)(F)F)cc2)[C@@H](C)CN([C@H](C)CO)C3=O)cc1,4,1,·,0,35*,-3,1,19
O=C(CCc1ccc(O)cc1)c1c(O)cc(O)cc1O,2,-1,·,1,7,-13,·,·
CN(C(=O)c1cccc(NC(=O)Cc2ccc(NC(=O)C3CCCN(C(=O)c4ccccc4)C3)cc2)c1)C1CCCCC1 (stereo not drawn),5,·,·,0,-9,-16,·,·
SMILES,NOD2-RIPK2 inh,NTR1 ag,TLR4-MyD88 BLA,MC4R barr agon,MC4R antag cAMP,TLR9-MyD88 block,U2OS cAMP counter,MC4R cAMP antag
NNC(=O)CNC(=O)C12CC3CC(CC(C3)C1)C2,-4,-2,2,3,29*,6,-5,-16
O=C1OCCC1Sc1nnnn1-c1ccc(Cl)cc1 (stereo not drawn),-1,1,-2,-2,38*,0,22*,39*
O=C(C1=NNCC1c1ccccc1)C1CO1 (stereo not drawn),-5,·,-26,-2,6,-1,·,·
CC(C)OC(=O)CNc1n[nH]c(=S)[nH]c1=O,-3,·,-13,0,41*,-8,3,13
CS(=O)(=O)Nc1cccc(NC(=O)c2cccc3c(-c4cccc(C(N)=O)c4)coc23)c1,-2,·,·,2,44*,·,8,22
CC(/C=C/c1ccco1)=N/NC(=O)CNc1ccccc1C,15,-1,-11,1,-4,3,·,·
COc1cc(OC)nc(Nc2nc(C(N)Cc3ccccc3)cs2)n1 (stereo not drawn),-14,·,·,0,-4,·,·,·
CCOC(=O)CSc1nnc(NCC(=O)OC(C)C)c(=O)[nH]1,-6,0,-3,-1,35*,0,18*,28
O=C(COC(=O)c1ccc2c(=O)n3c(nc2c1)CCC3)Nc1ccc(OC(F)F)cc1,-15,-1,-3,-3,30*,-5,5,17
CCOc1ccccc1NC(=O)CCNC(=O)c1ccc(Cl)cc1,-4,-1,17,-1,1,-7,·,·
Cc1[nH]n(-c2ccccc2)c(=O)c1C=NC1CCCCCC1,5,-1,2,0,34*,2,7,8
NCC(O)COCCC12CC3CC(CC(C3)C1)C2 (stereo not drawn),5,6,-7,-1,6,8,·,·
COC(=O)c1sc(N2C(=O)C(O)=C(C(=O)c3ccc(C)o3)C2c2ccc(F)cc2)nc1C (stereo not drawn),-12,0,-13,1,33*,-18,17*,22
CC(=O)NCCCC(=O)NNC1CC(=O)N(c2cccc(Cl)c2)C1=O (stereo not drawn),-3,-1,·,-2,-3,·,·,·
Oc1ccccc1C=NNc1nc2ccccc2s1,-4,·,·,1,-1,-8,·,·
CNc1ccc2ncc(-c3ccccc3NC(C)=O)n2n1,3,·,·,-3,3,·,·,·
CC(=O)Nc1cccc(OCc2cnc(Cl)s2)c1,-1,0,-3,-2,2,3,·,·
